Results pooled from the literature.
Compare with care: the assays were run in different laboratories.
Read-out: enzyme activity
Action: inhibitor
PFF0160c: Dihydroorotate dehydrogenase (quinone), mitochondrial (PFF0160c, Plasmodium falciparum, UniProt Q08210)
PFF0160c E182D: Dihydroorotate dehydrogenase (quinone), mitochondrial (PFF0160c, Plasmodium falciparum, UniProt Q08210, E182D)

Cc1cc(Nc2ccc(Cl)cc2)n2ncnc2n1 — IC50 (PFF0160c): 1600 nM
CCCOc1ccccc1-c1nc2sc3c(c2c(=O)[nH]1)CCN(C)C3 — IC50 (PFF0160c E182D; absorbance): 911 nM
Cc1cc(C(C)NC(=O)c2[nH]cc(-c3c[nH]c4cc(C(F)(F)F)ccc34)c2C)no1 (stereo not shown) — IC50 (PFF0160c; absorbance): > 100000 nM
Cc1nc(Nc2ccc(C(F)(F)F)cc2)c2c(C(F)(F)F)noc2n1 — IC50 (PFF0160c; absorbance): 33 nM
Cc1[nH]c(C(=O)NC(C)c2cnn(C)c2)c(C)c1Cc1ccc(C(F)(F)F)nc1 (stereo not shown) — IC50 (PFF0160c; absorbance): > 30000 nM
Cc1nc(NC2Cc3cc(F)c(F)cc3C2)c2c(C)noc2n1 — IC50 (PFF0160c; absorbance): 48 nM
COC(=O)C1=CNC=C(C(=O)OC)C1c1ccc(Cl)c([N+](=O)[O-])c1 — IC50 (PFF0160c; absorbance): 716 nM
Cc1c(Cc2ccc(C(F)(F)F)nc2)c[nH]c1C(=O)N[C@@H](C)CO — IC50 (PFF0160c; absorbance): 2700 nM
CCN(CC)CC#Cc1ccc2[nH]c(C)c(Cl)c(=O)c2c1 — IC50 (PFF0160c E182D; absorbance): > 10000 nM
Cc1nc(Nc2ccc(S(F)(F)(F)(F)F)cc2)c2c(CO)noc2n1 — IC50 (PFF0160c; absorbance): 2800 nM
